The record followed here is ChEMBL document CHEMBL1145088, “Ascochlorin derivatives as ligands for nuclear hormone receptors” (J Med Chem, 2003).

Series [1] addresses T1, Estrogen receptor (Homo sapiens, UniProt P03372).
T1 sequence (P03372 whole entry): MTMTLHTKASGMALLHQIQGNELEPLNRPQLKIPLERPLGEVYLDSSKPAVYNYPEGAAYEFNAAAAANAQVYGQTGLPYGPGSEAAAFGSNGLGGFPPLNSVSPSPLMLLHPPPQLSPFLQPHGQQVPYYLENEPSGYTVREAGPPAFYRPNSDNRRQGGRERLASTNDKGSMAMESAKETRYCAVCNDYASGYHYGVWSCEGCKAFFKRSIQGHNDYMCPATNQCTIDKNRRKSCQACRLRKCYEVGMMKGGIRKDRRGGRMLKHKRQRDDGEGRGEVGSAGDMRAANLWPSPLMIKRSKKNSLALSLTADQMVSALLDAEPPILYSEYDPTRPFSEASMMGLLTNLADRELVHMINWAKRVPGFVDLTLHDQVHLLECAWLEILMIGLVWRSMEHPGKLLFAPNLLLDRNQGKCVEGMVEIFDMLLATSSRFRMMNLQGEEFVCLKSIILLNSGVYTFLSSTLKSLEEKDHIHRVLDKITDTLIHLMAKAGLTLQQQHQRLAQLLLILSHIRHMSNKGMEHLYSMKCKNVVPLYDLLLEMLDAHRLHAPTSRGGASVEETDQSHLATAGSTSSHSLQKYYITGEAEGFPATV
Kind of series: Minimum effective concentration required to activate Estrogen receptor 1 (ER alpha); Not detected.

Series [2] deals with T2, Nuclear receptor subfamily 1 group I member 2 (Homo sapiens, UniProt O75469).
T2 sequence (O75469 whole entry): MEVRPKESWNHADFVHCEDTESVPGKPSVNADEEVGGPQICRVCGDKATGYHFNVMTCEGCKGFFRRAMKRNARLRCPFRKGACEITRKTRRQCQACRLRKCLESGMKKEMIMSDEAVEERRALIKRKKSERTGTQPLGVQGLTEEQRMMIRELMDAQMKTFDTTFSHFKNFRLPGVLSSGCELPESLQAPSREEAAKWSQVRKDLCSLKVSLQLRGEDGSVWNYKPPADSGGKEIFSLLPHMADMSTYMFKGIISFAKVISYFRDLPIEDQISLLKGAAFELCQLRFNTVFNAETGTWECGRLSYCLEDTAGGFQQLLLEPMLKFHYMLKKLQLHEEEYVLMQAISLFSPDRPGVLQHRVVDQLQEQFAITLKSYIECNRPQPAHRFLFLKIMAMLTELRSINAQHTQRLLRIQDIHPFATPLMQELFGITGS
Kind of series: Minimum effective concentration required to activate pregnane X receptor (PXR).

For series [3], the system named is U2OS (Homo sapiens). The series can be described thus: Concentration required for inhibition of U2OS cell growth.
Series [4] addresses T3, Androgen receptor (Homo sapiens) (UniProt P10275).
T3 sequence (whole entry): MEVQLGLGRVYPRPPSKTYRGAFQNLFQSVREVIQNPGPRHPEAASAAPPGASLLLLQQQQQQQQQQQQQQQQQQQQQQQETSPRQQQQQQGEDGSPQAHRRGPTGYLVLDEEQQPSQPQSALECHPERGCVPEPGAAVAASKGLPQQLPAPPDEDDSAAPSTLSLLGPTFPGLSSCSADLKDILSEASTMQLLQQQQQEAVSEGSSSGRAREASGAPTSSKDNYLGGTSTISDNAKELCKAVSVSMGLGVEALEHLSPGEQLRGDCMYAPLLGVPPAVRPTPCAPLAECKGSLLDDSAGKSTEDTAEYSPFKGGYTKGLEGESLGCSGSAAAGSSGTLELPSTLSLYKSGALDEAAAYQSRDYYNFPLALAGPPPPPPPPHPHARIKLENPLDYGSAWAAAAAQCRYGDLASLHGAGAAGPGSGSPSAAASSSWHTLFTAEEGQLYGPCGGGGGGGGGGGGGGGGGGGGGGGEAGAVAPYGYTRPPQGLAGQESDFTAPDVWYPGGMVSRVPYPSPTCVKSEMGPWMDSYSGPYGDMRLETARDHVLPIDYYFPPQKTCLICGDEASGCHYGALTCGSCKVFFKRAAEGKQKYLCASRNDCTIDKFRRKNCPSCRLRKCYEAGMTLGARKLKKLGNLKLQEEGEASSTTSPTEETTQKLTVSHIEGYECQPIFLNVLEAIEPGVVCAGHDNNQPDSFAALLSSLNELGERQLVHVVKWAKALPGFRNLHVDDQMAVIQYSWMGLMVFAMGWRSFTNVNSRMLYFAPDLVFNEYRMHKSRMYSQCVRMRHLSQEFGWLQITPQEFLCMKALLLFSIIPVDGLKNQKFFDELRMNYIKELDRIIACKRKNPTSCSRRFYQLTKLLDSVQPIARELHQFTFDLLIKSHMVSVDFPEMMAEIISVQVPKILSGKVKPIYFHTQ
The series can be described thus: Minimum effective concentration for androgen receptor (AR) activation.

Series [5] deals with T4, Estrogen receptor beta (Homo sapiens, UniProt Q92731). Kind of series: Minimum effective concentration required to activate Estrogen receptor 2 (ER beta); Not detected.
T4 sequence (Q92731 whole entry): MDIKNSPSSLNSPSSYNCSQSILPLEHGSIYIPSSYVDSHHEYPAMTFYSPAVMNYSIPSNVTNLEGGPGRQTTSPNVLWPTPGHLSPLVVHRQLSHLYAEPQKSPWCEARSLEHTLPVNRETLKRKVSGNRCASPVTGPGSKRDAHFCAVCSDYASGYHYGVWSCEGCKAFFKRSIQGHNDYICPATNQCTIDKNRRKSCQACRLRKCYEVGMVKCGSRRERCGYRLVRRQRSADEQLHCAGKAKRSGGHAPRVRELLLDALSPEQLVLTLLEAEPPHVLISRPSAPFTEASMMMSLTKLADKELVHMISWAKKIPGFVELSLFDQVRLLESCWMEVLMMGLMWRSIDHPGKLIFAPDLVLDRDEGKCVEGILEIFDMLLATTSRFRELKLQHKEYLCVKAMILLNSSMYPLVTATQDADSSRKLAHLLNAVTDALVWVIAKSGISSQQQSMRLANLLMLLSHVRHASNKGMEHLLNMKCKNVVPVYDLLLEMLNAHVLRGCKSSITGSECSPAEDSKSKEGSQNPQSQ
Series [6] addresses T4, Estrogen receptor beta. The series can be described thus: Minimum effective concentration for Estrogen receptor 2 (ER beta) inhibition. Put shortly: (§1)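 U2OS cells were calcium-phosphate co-transfected with an ER expression vector (2 µg), an ER reporter plasmid (4 µg) and pCMV-β-galactosidase (4 µg) as internal control. After 12 h cells were PBS-washed and recovered 4 h, then trypsinized and exposed to drugs for 20 h. Lysate reporter activity was normalised to β-gal and expressed as stimulation index; triplicate cultures.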

Series [7] has as its target T5, Estrogen receptor (Homo sapiens) (UniProt P03372).
T5 sequence (whole entry): T1 sequence (P03372 whole entry)
Kind of series: Minimum effective concentration for Estrogen receptor 1 (ER alpha) inhibition. Put shortly:
as §1

The target in series [8] is T2, Nuclear receptor subfamily 1 group I member 2. The series can be described thus: Minimum effective concentration required to inhibit pregnane X receptor (PXR). In outline:
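U2OS cells (1 × 10^6 per 10 cm dish) were calcium-phosphate transfected with the receptor expression vector (2 µg; Gal4 fusions for PXR and PPARα), the matching reporter (4 µg) and pCMV-β-galactosidase (4 µg). They were cultured 12 h, PBS-washed, given fresh medium 4 h, trypsinized and exposed to drugs 20 h. Luciferase/CAT activity normalized to β-galactosidase as stimulation index; triplicate cultures.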

The target of series [9] is T6, Peroxisome proliferator-activated receptor gamma (Homo sapiens) (UniProt P37231).
T6 sequence (whole entry): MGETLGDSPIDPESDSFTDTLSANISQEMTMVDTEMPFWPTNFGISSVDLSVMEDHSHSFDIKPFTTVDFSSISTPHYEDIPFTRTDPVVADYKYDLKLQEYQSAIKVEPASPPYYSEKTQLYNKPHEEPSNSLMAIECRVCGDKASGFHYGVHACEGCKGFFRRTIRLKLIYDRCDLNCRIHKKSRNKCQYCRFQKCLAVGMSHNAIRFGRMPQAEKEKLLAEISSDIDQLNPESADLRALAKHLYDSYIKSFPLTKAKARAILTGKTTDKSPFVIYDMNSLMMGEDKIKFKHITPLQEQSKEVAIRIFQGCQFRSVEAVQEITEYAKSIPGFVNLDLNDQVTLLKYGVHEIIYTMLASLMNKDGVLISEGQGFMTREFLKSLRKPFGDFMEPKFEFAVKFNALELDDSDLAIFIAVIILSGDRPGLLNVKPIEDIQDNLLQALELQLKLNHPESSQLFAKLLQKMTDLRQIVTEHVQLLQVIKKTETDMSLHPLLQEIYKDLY
The series can be described thus: Minimum effective concentration required to inhibit Peroxisome proliferator activated receptor gamma (PPAR gamma).

The target of series [10] is T7, Peroxisome proliferator-activated receptor alpha (Homo sapiens) (UniProt Q07869).
T7 sequence (whole entry): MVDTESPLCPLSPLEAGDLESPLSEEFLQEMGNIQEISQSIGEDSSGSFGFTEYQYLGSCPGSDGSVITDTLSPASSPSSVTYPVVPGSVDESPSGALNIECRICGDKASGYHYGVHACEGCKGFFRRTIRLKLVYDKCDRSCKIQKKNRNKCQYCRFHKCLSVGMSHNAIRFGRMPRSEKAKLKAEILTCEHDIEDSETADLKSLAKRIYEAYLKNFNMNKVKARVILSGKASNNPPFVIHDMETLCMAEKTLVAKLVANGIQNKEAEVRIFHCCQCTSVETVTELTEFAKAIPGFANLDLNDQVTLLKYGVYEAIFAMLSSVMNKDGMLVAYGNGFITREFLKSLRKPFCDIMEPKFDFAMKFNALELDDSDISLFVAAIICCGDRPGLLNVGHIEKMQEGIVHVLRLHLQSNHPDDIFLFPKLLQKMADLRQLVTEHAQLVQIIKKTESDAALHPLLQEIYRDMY
The series can be described thus: Minimum effective concentration for peroxisome proliferator activated receptor (PPAR alpha) activation.

For the compound `CC(=O)Oc1c(Cl)c(C)c(C(=O)O)c(OC(C)=O)c1C/C=C(C)/C=C/[C@@]1(C)[C@H](C)CCC(=O)[C@@H]1C`, the MEC entry in [1] is “Not Active”; in [2], 1 µM; in series [4], 1 µM; in series [5], “Not Active”. Further, the IC50 in series [3] came to 32 µM.
Take `CC(/C=C/[C@@]1(C)[C@H](C)CCC(=O)[C@@H]1C)=C\Cc1c(O)c(Cl)c(C)c(C=O)c1O` [ASCOCHLORIN]: the MEC in series [2], in series [6] and in [7] was 1 µM throughout. This compound gave an IC50 in [3] of 1 µM.
On to `CC(/C=C/[C@@]1(C)[C@H](C)CCC(=O)[C@@H]1C)=C\Cc1c(O)c(C=O)c(C)c(Cl)c1OC(=O)c1ccccn1`, for which the values for the MEC in series [8] and in series [9] were 1 µM and 3 µM, respectively.
Taken in the same sequence, the figures for `COc1c(C=O)c(C)c(Cl)c(OC(=O)c2ccccn2)c1C/C=C(C)/C=C/[C@@]1(C)[C@H](C)CCC(=O)[C@@H]1C` were 1 µM and 30 µM.
For `COc1c(C=O)c(C)c(Cl)c(OC(=O)c2ccncc2)c1C/C=C(C)/C=C/[C@@]1(C)[C@H](C)CCC(=O)[C@@H]1C`, the results for the MEC in series [8] and in series [9] were 3 µM and 0.3 µM, respectively.
On to `C/C(=C\Cc1c(O)c(Cl)c(C)c(C=O)c1O)CC/C=C(\C)C1=CC(=O)C(C)(C)O1`, for which the MEC result in [1] is “Not Active”; in [10], 10 µM; in [2], 1 µM; in [5], “Not Active”. Besides, the IC50 in [3] worked out at 56 µM.
